Measured values: ChEMBL document CHEMBL1926666, “Synthesis of novel 3-cyclohexylpropanoic acid-derived nitrogen heterocyclic compounds and their evaluation for tuberculostatic activity” (Bioorg Med Chem, 2012)
≈ marks a conversion by molar mass, not a printed value.

These compounds were tested on Mycobacterium tuberculosis (assay: Antituberculosis activity against multidrug-resistant Mycobacterium tuberculosis isolate Spec. 192 by twofold serial dilution method).
Assay type: functional
How it was run: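 Classical two-fold test-tube serial dilution in Youmans' modified Proskauer–Beck liquid medium with 10% bovine serum. Inocula from 14-day cultures. Compounds in ethylene glycol, 10 mg/mL stock, geometric dilutions in medium; 3.1, 6.2, 12.5, 25, 50 and 100 µg/mL evaluated. Incubation at 37 °C. MIC = lowest concentration inhibiting growth relative to a compound-free tube. INH, PZA and RMP served as reference drugs.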

`c1ccc2nc3cc4[nH]c(CCC5CCCCC5)nc4cc3nc2c1` and `c1ccc2c(c1)ccc1nc(CCC3CCCCC3)[nH]c12` are the same in MIC: 1.5 µg/mL (≈ 4.54 µM) for the first, 1.5 µg/mL (≈ 5.39 µM) for the second.

`S=c1[nH]nc(CCC2CCCCC2)n1C1CCCCC1` and `Cn1c(CCC2CCCCC2)n[nH]c1=S` are the same in MIC: 100 µg/mL (≈ 341 µM) for the first, 100 µg/mL (≈ 444 µM) for the second.

Going from `CNC(=S)NNC(=O)CCC1CCCCC1` to `CSC(=S)NNC(=O)CCC1CCCCC1`, the MIC falls from 100 µg/mL (≈ 411 µM) to 50 µg/mL (≈ 192 µM) (2-fold).

Going from `NNC(=O)c1ccncc1` [ISONIAZID] to `NC(=O)c1cnccn1` [PYRAZINAMIDE], the MIC rises from 0.5 µg/mL (≈ 3.65 µM) to 25 µg/mL (≈ 203 µM) (50-fold).

Going from `Cl.Cl.c1cc2nc(CCC3CCCCC3)[nH]c2cn1` to `c1cnc2[nH]c(CCC3CCCCC3)nc2c1`, the MIC rises from 25 µg/mL to 50 µg/mL (≈ 218 µM) (2-fold).

Going from `O=C(CCC1CCCCC1)NN=C1SCCS1` to `CSC(=NNC(=O)CCC1CCCCC1)SC`, the MIC falls from 100 µg/mL (≈ 367 µM) to 50 µg/mL (≈ 182 µM) (2-fold).

`C=CCn1c(CCC2CCCCC2)n[nH]c1=S` and `S=c1[nH]nc(CCC2CCCCC2)[nH]1` are the same in MIC: 50 µg/mL (≈ 199 µM) for the first, 50 µg/mL (≈ 237 µM) for the second.

Compared with `S=c1[nH]nc(CCC2CCCCC2)n1-c1ccc(Cl)cc1`, `O=C(CCC1CCCCC1)NNC(=S)Nc1ccc(Cl)cc1` is 2-fold lower in MIC: 100 µg/mL (≈ 311 µM) for the first, 50 µg/mL (≈ 147 µM) for the second.

Going from `O=[N+]([O-])c1cc(Cl)cc2[nH]c(CCC3CCCCC3)nc12` to `Brc1cnc2[nH]c(CCC3CCCCC3)nc2c1`, the MIC falls from 12.5 µg/mL (≈ 40.6 µM) to 6.2 µg/mL (≈ 20.1 µM) (2-fold).

`C=CCNC(=S)NNC(=O)CCC1CCCCC1` and `O=C(CCC1CCCCC1)NNC(=S)NC1CCCCC1` are the same in MIC: 100 µg/mL (≈ 371 µM) for the first, 100 µg/mL (≈ 321 µM) for the second.

Going from `CO[C@H]1/C=C/O[C@@]2(C)Oc3c(C)c(O)c4c(O)c(c(/C=N/N5CCN(C)CC5)c(O)c4c3C2=O)NC(=O)/C(C)=C\C=C\[C@H](C)[C@H](O)[C@@H](C)[C@@H](O)[C@@H](C)[C@H](OC(C)=O)[C@@H]1C` [RIFAMPIN] to `CC1(C)CNc2nnc(CCC3CCCCC3)n2C1`, the MIC rises from 1.2 µg/mL (≈ 1.46 µM) to 100 µg/mL (≈ 381 µM) (83-fold).

`S=c1[nH]nc(CCC2CCCCC2)o1` was tested, and the MIC was 25 µg/mL (≈ 118 µM).
